Results taken from ChEMBL document CHEMBL1137607, “De novo discovery of serotonin N-acetyltransferase inhibitors” (J Med Chem, 2007).
pIC50: −log10 of the molar value. Activity calls are given as the source filed them. The rule behind the calls is not given here.

Legend:
[1] = target: Serotonin N-acetyltransferase (Ovis aries) (UniProt Q29495); conditions: at 100 µM
[2] = target: Serotonin N-acetyltransferase (Ovis aries) (UniProt Q29495); conditions: at 100 µM; remark: listed apart in the source
[3] = target: Serotonin N-acetyltransferase (Ovis aries) (UniProt Q29495); conditions: at 100 µM; remark: listed apart in the source
[4] = target: Serotonin N-acetyltransferase (Ovis aries) (UniProt Q29495); conditions: at 100 µM; remark: listed apart in the source
[5] = target: Serotonin N-acetyltransferase (Ovis aries) (UniProt Q29495); test: Inhibition of ovine AANAT in presence of Triton X-100 at 25 uM by spectrophotometric assay
[6] = target: Serotonin N-acetyltransferase (Ovis aries) (UniProt Q29495); test: Inhibition of ovine AANAT at 25 uM by spectrophotometric assay
[7] = target: Serotonin N-acetyltransferase (Ovis aries) (UniProt Q29495); test: Inhibition of ovine AANAT at 25 uM by alpha-KD-coupled spectrophotometric assay
[8] = target: Serotonin N-acetyltransferase (Ovis aries) (UniProt Q29495); test: Inhibition of ovine AANAT at 25 uM by radioactive assay
[9] = target: T1, Serotonin N-acetyltransferase (Ovis aries, UniProt Q29495); test: Inhibition of ovine AANAT by spectrophotometric assay
[10] = Inhibition of melatonin biosynthesis in rat pinealocytes; assay type: functional, cell-based
[11] = target: Histone acetyltransferase KAT2B (Homo sapiens) (UniProt Q92831); test: Inhibition of PCAF HAT at 50 uM
How it was run: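 Radioactive HAT assay on purified PCAF HAT catalytic domain (10 nM), with histone H3 residues 1-20 (10 μM) as substrate, in 50 mM Tris-HCl pH 8.0, 1 mM DTT, 0.1 mM EDTA, 50 μg/mL BSA, 3.3% DMSO, 30 °C. Inhibitor tested at 0-50 μM. Started with 20 μM [14C]-AcCoA and quenched after 5 min. Gel separation, phosphorimaging against [14C]-BSA standard, no-enzyme background subtracted, duplicates.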

[12] = target: T1, Serotonin N-acetyltransferase; test: Inhibition of ovine AANAT by TLC-based radioactive assay
[13] = Toxicity in rat pinealocytes; assay type: cell-based; conditions: in vitro

Sequence of Serotonin N-acetyltransferase (Ovis aries) (Q29495 whole entry): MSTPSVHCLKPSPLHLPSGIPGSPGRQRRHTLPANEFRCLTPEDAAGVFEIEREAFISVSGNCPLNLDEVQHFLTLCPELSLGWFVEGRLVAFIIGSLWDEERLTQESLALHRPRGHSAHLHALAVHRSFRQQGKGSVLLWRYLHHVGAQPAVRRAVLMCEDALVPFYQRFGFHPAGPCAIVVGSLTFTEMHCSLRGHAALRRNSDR
T1 sequence (Q29495 whole entry): as above
Sequence of Histone acetyltransferase KAT2B (Homo sapiens) (Q92831 whole entry, looked up, the tested form may be a part): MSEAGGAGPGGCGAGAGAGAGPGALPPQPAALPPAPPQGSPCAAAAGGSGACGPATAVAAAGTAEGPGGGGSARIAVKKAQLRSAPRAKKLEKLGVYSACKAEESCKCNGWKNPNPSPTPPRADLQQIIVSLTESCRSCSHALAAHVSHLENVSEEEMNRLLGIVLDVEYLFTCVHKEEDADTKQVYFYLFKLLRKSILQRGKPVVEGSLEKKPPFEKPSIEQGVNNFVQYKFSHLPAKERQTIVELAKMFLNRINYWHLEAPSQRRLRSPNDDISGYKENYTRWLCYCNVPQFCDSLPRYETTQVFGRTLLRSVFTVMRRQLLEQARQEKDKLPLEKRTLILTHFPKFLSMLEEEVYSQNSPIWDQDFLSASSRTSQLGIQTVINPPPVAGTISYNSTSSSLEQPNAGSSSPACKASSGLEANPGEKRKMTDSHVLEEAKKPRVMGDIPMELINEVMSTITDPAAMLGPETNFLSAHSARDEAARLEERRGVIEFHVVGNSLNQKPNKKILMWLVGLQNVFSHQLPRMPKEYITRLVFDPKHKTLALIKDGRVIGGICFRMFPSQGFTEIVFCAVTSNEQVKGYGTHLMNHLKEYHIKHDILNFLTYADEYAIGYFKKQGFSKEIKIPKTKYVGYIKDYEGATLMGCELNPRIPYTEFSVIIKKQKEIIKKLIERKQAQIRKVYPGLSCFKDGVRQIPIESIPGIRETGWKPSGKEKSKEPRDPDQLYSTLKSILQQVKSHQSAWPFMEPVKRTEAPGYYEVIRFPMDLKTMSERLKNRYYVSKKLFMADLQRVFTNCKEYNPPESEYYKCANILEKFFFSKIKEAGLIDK

COc1ccc(/C=N/c2ccc(CC(=O)O)cc2)cc1
inhibition [1]: 13%
inhibition [2]: 64%
inhibition [3]: 30%
inhibition [4]: 41%

O=C(O)CCCN1C(=O)/C(=C2/C(=O)Nc3ccc(Br)cc32)SC1=S
inhibition [5]: 41%
inhibition [6]: 52%
inhibition [7]: 21%

CCc1ccc(/C=N/c2c(C)n(C)n(-c3ccccc3)c2=O)cc1
inhibition [5]: 61%
inhibition [6]: 70%
inhibition [8]: 0%
inhibition [7]: 47%

Cc1ccc(CN2C(=O)C(C3SC(=S)N(CCS(=O)(=O)O)C3=O)c3ccccc32)cc1 (stereo not given)
pIC50 [9]: 4.60
inhibition [1]: 99%
inhibition [2]: 54%
inhibition [3]: 98%
inhibition [4]: 84%

O=C(O)CCCCCN1C(=O)C(C2C(=O)N(Cc3ccc(F)cc3)c3ccccc32)SC1=S (stereo not given)
pIC50 [9]: 4.34
pIC50 [10]: 4.00
Activity [11]: inactive
pIC50 [12]: 4.95
Activity [13]: Non-toxic
inhibition [1]: 98%
inhibition [2]: 66%
inhibition [3]: 74%
inhibition [4]: 81%

CC(C)Oc1ccc(C(=O)CC(=O)Nc2ccc(S(=O)(=O)F)cc2)cc1
inhibition [5]: 59%
inhibition [6]: 43%
inhibition [7]: 0%

O=C1CC(CC(=O)N/N=C/c2c(O)ccc3ccccc23)=NN1
inhibition [3]: 23%
inhibition [4]: 50%

O=C(O)COc1ccc(/C=N/NC(=O)c2ccc(OCc3ccccc3)cc2)cc1
pIC50 [9]: 3.40
inhibition [1]: 74%

COc1ccc(NC(=O)CN2C(=O)/C(=C3\SCN(CCS(=O)(=O)O)C3=O)c3ccccc32)cc1
inhibition [5]: 41%
inhibition [6]: 52%
inhibition [8]: 0%
inhibition [7]: 56%

COc1ccc(/N=N/c2ccc(S(=O)(=O)O)cc2)cc1
inhibition [2]: 28%
inhibition [3]: 60%
inhibition [4]: 65%

O=C(O)CCCCCN1C(=O)/C(=C2/C(=O)N(CC(=O)O)c3ccc(Br)cc32)SC1=S
inhibition [5]: 55%
inhibition [6]: 43%
inhibition [7]: 11%

O=C(CN1C(=O)C(C2SC(=S)N(CCS(=O)(=O)O)C2=O)c2ccccc21)Nc1ccccc1 (stereo not given)
pIC50 [9]: 4.80
inhibition [1]: 99%
inhibition [2]: 70%
inhibition [3]: 80%
inhibition [4]: 99%

O=C(O)CCCCCN1C(=O)C(C2C(=O)Nc3ccccc32)SC1=S (stereo not given)
pIC50 [9]: 4.28
inhibition [1]: 94%
inhibition [2]: 78%
inhibition [3]: 83%
inhibition [4]: 100%

CCOc1ccc(C(=O)CC(=O)Nc2ccc(S(=O)(=O)F)cc2)cc1OC
inhibition [1]: 31%
inhibition [2]: 79%
inhibition [3]: 100%
inhibition [4]: 98%

COC(=O)Nc1ccc(S(=O)(=O)Nc2cc(OC)nc(OC)n2)cc1
inhibition [3]: 24%
inhibition [4]: 42%

O=C(COc1ccc([N+](=O)[O-])cc1)N/N=C/c1ccccc1COc1ccccc1
inhibition [3]: 11%
inhibition [4]: 40%
